Consider 1 molecule from ChEMBL document CHEMBL4261600 (Eur J Med Chem, 2018).

Structures are written as SMILES. Active and inactive are the calls of the source.

In series [1] the target is Tyrosine-protein kinase Srms (Homo sapiens) (UniProt Q9H3Y6). In words: Binding affinity to wild-type human partial length SRMS (L208 to P488 residues) expressed in mammalian expression system assessed as remaining unbound target protein level at 1000 nM by Kinomescan method relative to control.
The target of series [2] is Calcium-dependent protein kinase 1 (Plasmodium falciparum) (UniProt P62344). As to the kind of experiment: Binding affinity to wild-type Plasmodium falciparum full length CDPK1 (M1 to S524 residues) expressed in mammalian expression system assessed as remaining unbound target protein level at 1000 nM by Kinomescan method relative to control. The method, boiled down: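 KINOMEscan competitive binding profile at 1 μM inhibitor. Remaining target binding reported as percent of DMSO control.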
Chain of Calcium-dependent protein kinase 1 (Plasmodium falciparum) (P62344 2-524 limits assumed): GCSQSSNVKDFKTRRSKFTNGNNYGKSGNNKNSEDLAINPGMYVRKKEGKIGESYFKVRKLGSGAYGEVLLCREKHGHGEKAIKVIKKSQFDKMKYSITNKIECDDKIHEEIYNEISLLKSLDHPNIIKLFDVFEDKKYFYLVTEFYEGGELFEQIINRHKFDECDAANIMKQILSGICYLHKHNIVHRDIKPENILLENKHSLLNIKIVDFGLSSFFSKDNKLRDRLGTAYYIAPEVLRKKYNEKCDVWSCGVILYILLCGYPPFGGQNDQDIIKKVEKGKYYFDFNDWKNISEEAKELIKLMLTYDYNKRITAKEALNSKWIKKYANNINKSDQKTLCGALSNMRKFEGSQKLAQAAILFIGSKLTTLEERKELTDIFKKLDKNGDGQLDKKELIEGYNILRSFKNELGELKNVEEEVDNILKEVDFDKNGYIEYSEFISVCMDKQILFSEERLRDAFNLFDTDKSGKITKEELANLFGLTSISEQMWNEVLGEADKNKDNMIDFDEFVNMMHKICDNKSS

The target in series [3] is Phosphatidylinositol 4,5-bisphosphate 3-kinase catalytic subunit alpha isoform (Homo sapiens) (UniProt P42336). As to the kind of experiment: Binding affinity to wild-type human partial length PIK3CA (R108 to N1068 residues) expressed in mammalian expression system assessed as remaining unbound target protein level at 1000 nM by Kinomescan method relative to control.
For a further series, the system named is HL-60. In words: Induction of apoptosis in human HL60 cells assessed as decrease in BCL-2 level up to 3 uM after 2 hrs by immunoblotting analysis. It counts as functional, cell-based.
The target in series [4] is Mitogen-activated protein kinase kinase kinase 11 (Homo sapiens) (UniProt Q16584). As to the kind of experiment: Binding affinity to wild-type human partial length MLK3 (I77 to W399 residues) expressed in bacterial expression system assessed as remaining unbound target protein level at 1000 nM by Kinomescan method relative to control.
For series [5], the target named is Protein-tyrosine kinase 2-beta (Homo sapiens) (UniProt Q14289). In words: Binding affinity to wild-type human full length PYK2 (M1 to E967 residues) expressed in bacterial expression system assessed as remaining unbound target protein level at 1000 nM by Kinomescan method relative to control. The method in brief:
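Profiled in a KINOMEscan binding panel with the inhibitor at a single concentration of 1 μM. Binding to each kinase was read out as percent of control, relative to a DMSO control. Strong binders were defined as those with a percent control value below 1.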

Series [6] addresses G protein-coupled receptor kinase 4 (Homo sapiens) (UniProt P32298). As to the kind of experiment: Binding affinity to wild-type human full length GRK4 (M1 to C578 residues) expressed in bacterial expression system assessed as remaining unbound target protein level at 1000 nM by Kinomescan method relative to control. The method, boiled down:
(§1)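 Single-point competition binding screen across a panel of 468 kinases and mutants, with the inhibitor at 1 μM. Binding is read out as percent of a DMSO control, and targets below 1 percent control were classed as strong binders.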

For series [7], the target named is Serine/threonine-protein kinase Nek9 (Homo sapiens) (UniProt Q8TD19). In words: Binding affinity to wild-type human partial length NEK9 (P32 to R328 residues) expressed in bacterial expression system assessed as remaining unbound target protein level at 1000 nM by Kinomescan method relative to control.
Series [8] concerns the target Dual specificity protein kinase CLK2 (Homo sapiens) (UniProt P49760). In words: Binding affinity to wild-type human partial length CLK2 (D144 to R498 residues) expressed in bacterial expression system assessed as remaining unbound target protein level at 1000 nM by Kinomescan method relative to control. The method, boiled down: (§2)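 KINOMEscan competition binding profile across a panel of 468 kinases and mutants, with the inhibitor tested at a single concentration of 1 μM. Binding is reported as percent of control, meaning signal relative to a DMSO control.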

Series [9] addresses Tyrosine-protein kinase ITK/TSK (Homo sapiens) (UniProt Q08881). As to the kind of experiment: Binding affinity to wild-type human partial length ITK (R335 to L620 residues) expressed in bacterial expression system assessed as remaining unbound target protein level at 1000 nM by Kinomescan method relative to control.
A short description of series [10]: MRT (0 to infinity) in mouse at 10 mg/kg, po by LC-MS/MS analysis. The settings on record: in vivo. It counts as ADME, organism-based.
A short description of series [11]: Apparent volume of distribution in beagle dog at 2 mg/kg, iv by LC-MS/MS analysis. The note with it: in vivo, read-out: Vz. It counts as ADME, organism-based, Canis lupus familiaris. The method, boiled down:
(§3)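 Non-compartmental PK. Male SD rats 190-210 g, mice and beagle dogs acclimatized one week, fasted 12 h with water, split into iv and po groups (mice 48, rats 6, dogs 6). iv 3/3/2 mg/kg (mice/rats/dogs); po 10/20/10 mg/kg; vehicle DMSO in 5% glucose water. Blood at 2 or 5 to 720 min; plasma protein-precipitated with methanol, caffeine internal standard, LC-MS/MS.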

In series [12] the target is Mitogen-activated protein kinase kinase kinase kinase 1 (Homo sapiens) (UniProt Q92918). As to the kind of experiment: Binding affinity to wild-type human full length HPK1 (M1 to R799 residues) expressed in bacterial expression system assessed as remaining unbound target protein level at 1000 nM by Kinomescan method relative to control. The method in brief: as §2
Chain of Mitogen-activated protein kinase kinase kinase kinase 1 (Homo sapiens) (Q92918 whole entry, looked up, the tested form may be a part): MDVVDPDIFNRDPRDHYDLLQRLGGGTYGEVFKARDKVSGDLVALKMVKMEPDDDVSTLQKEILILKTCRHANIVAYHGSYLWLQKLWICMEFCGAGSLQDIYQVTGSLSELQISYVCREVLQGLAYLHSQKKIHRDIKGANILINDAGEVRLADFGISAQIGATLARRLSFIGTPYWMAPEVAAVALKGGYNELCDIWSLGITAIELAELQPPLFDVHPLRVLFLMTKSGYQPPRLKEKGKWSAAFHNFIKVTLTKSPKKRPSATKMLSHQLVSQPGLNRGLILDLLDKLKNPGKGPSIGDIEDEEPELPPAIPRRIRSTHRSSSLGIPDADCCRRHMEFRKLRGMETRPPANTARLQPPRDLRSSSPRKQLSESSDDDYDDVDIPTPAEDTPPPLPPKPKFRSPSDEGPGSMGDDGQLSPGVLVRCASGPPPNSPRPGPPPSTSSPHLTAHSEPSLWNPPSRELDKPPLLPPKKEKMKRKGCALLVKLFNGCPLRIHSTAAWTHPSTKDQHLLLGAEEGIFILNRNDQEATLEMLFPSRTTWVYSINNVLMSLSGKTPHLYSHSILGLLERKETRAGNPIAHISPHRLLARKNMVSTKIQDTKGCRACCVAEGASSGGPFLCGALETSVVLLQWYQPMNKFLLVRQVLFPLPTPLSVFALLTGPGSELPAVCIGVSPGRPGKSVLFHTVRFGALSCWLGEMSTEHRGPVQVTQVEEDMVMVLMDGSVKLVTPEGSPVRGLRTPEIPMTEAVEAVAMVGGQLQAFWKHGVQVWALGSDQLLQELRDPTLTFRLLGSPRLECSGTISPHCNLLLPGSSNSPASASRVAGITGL
The target in series [13] is Interleukin-1 receptor-associated kinase 1 (Homo sapiens) (UniProt P51617). As to the kind of experiment: Binding affinity to wild-type human partial length IRAK1 (R194 to S712 residues) expressed in mammalian expression system assessed as remaining unbound target protein level at 1000 nM by Kinomescan method relative to control. The method, boiled down: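 KINOMEscan binding panel of 468 kinases/mutants. Inhibitor was tested at a single concentration of 1 μM. Binding is reported as percent of control, defined relative to a DMSO control.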

Series [14] in a line: AUC (0 to infinity) in Sprague-Dawley rat at 3 mg/kg, iv by LC-MS/MS analysis. It counts as ADME, organism-based. Further details: dose 3 mg/kg, time infinity, route intravenous. The settings on record: in vivo. The method in brief: as §3
The target of a further series is CDK9/Cyclin K (Homo sapiens, UniProt P50750). As to the kind of experiment: Inhibition of CDK9/Cyclin K (unknown origin) using PDKtide as substrate incubated at 37 degreeC for 1 hr followed by incubation at room temperature for 5 mins by ADP-Glo reagent based luminescence assay. It counts as protein-complex assay. A general note: ADP-Glo turns the ADP formed in a reaction into a luminescent signal.
Chain of CDK9/Cyclin K (P50750 whole entry): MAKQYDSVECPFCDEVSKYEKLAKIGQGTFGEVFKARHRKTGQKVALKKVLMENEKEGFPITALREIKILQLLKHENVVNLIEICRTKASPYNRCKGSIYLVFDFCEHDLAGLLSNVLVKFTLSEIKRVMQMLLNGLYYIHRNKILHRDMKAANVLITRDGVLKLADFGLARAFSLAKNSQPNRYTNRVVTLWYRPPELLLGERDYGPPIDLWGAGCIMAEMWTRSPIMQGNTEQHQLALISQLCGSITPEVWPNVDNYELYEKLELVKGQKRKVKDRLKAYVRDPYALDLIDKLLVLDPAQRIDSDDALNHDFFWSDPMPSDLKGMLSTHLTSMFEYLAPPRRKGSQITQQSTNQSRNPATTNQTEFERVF
Chain of CDK9/Cyclin K (O75909 whole entry, further chain): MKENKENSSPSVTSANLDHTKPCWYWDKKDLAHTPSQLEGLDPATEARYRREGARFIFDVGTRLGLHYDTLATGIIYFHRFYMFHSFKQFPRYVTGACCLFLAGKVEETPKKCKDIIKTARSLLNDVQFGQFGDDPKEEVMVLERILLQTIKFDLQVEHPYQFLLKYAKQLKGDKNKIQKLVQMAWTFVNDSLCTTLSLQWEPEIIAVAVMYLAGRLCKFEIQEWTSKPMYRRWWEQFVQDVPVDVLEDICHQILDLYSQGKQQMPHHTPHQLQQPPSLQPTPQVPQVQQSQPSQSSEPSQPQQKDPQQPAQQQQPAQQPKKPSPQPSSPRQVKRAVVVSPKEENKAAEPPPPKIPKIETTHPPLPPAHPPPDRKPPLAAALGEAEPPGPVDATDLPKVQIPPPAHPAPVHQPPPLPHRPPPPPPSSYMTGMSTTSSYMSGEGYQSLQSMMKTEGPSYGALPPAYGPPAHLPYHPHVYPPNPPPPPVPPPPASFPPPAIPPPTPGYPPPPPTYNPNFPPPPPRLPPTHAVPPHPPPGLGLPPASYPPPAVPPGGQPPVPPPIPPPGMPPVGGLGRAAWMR

In series [15] the test system is Tyrosine-protein kinase ABL1 (Homo sapiens), P00519 [F317I]. In words: Binding affinity to human non-phosphorylated ABL1 F317I mutant (S229 to K512 residues) expressed in mammalian expression system assessed as remaining unbound target protein level at 1000 nM by Kinomescan method relative to control. The method in brief: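 KINOMEscan competition-binding profiling across the panel of 468 kinases and mutants, with inhibitor tested at 1 μM. Binding is expressed as percent of control, with DMSO as the reference control.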
Chain of Tyrosine-protein kinase ABL1 (Homo sapiens), P00519 [F317I] (P00519 whole entry F317I, the tested form may be a part): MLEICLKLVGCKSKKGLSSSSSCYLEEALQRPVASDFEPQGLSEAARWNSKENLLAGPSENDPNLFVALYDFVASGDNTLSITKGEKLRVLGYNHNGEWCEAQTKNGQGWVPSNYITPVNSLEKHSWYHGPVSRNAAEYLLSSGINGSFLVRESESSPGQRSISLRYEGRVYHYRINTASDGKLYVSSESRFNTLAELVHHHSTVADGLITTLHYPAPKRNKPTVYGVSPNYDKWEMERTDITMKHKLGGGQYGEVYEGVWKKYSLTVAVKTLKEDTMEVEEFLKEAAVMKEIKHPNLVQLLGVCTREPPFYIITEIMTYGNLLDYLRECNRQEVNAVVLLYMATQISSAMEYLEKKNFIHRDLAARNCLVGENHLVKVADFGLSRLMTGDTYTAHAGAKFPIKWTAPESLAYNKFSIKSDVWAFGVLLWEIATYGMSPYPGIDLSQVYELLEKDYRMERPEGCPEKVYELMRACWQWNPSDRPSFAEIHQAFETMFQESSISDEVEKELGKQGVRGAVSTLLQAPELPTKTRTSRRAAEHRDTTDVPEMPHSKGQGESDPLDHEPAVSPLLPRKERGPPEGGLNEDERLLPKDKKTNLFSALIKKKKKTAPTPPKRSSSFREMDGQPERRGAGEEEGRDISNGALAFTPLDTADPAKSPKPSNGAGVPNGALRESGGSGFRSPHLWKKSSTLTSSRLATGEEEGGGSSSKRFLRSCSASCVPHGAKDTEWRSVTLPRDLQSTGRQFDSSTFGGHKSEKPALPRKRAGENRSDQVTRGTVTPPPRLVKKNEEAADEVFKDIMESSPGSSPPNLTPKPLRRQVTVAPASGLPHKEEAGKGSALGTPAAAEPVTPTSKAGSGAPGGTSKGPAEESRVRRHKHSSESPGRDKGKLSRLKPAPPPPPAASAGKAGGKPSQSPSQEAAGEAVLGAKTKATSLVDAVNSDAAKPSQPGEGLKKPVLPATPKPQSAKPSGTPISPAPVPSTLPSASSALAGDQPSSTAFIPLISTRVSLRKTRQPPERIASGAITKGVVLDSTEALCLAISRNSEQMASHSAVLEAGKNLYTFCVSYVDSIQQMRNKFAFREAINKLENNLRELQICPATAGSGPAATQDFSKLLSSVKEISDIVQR

The target of series [16] is Testis-specific serine/threonine-protein kinase 1 (Homo sapiens) (UniProt Q9BXA7). In words: Binding affinity to wild-type human full length TSSK1B (M1 to Q367 residues) expressed in bacterial expression system assessed as remaining unbound target protein level at 1000 nM by Kinomescan method relative to control. The method in brief:
as §2

For series [17], the system named is Tyrosine-protein kinase ABL1 (Homo sapiens), P00519 [F317I]. In words: Binding affinity to human phosphorylated ABL1 F317I mutant (S229 to K512 residues) expressed in mammalian expression system assessed as remaining unbound target protein level at 1000 nM by Kinomescan method relative to control. The method, boiled down:
as §1

The target of series [18] is Activin receptor type-2A (Homo sapiens) (UniProt P27037). As to the kind of experiment: Binding affinity to wild-type human ACVR2A (V171 to T499 residues) expressed in bacterial expression system assessed as remaining unbound target protein level at 1000 nM by Kinomescan method relative to control. The method in brief: as §1

Chain of Tyrosine-protein kinase Srms (Homo sapiens) (Q9H3Y6 whole entry, the tested form may be a part): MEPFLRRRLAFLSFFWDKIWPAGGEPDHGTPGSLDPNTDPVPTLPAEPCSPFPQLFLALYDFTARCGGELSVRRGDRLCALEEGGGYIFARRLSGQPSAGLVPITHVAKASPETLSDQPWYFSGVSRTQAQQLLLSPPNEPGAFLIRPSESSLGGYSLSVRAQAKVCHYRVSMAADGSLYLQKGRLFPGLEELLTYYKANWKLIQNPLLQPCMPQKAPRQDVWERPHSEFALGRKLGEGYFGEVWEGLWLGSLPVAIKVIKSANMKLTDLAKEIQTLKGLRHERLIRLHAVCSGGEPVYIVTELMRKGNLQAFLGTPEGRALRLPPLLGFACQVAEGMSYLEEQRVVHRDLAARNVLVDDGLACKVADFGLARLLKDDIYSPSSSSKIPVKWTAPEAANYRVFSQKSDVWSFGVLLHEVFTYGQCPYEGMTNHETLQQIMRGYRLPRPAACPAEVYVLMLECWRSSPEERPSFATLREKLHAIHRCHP
Chain of Protein-tyrosine kinase 2-beta (Homo sapiens) (Q14289 whole entry, looked up, the tested form may be a part): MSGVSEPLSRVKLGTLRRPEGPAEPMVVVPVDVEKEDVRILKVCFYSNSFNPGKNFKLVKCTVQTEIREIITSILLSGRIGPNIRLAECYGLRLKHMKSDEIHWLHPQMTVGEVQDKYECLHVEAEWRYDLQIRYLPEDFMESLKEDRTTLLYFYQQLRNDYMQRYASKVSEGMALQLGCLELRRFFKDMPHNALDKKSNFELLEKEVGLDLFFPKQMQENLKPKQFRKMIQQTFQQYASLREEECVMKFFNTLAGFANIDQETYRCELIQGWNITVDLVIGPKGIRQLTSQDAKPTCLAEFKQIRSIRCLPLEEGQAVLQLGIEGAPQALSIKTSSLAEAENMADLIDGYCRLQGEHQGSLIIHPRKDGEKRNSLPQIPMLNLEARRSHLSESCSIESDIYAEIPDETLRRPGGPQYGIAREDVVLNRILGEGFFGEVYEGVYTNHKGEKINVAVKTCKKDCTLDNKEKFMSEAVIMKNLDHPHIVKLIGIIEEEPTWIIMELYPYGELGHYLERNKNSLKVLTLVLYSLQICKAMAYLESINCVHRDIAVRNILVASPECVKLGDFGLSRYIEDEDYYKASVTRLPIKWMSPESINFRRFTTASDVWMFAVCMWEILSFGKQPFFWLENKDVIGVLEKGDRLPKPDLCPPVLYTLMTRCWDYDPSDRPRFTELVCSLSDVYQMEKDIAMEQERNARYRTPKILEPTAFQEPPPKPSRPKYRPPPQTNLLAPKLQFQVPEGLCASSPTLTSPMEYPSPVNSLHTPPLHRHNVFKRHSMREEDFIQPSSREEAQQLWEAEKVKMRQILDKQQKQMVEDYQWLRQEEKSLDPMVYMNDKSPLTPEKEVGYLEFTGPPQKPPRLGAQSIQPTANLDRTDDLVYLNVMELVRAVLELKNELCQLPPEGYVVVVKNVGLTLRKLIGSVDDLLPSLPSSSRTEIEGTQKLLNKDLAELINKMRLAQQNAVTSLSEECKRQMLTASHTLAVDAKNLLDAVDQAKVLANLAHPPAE

The term MRT inf denotes a mean duration of stay, worked out from the concentration-time curve. A word on the AUC(0-inf): it is total exposure, with the tail of the curve extrapolated. A lower AUC(0-inf) goes with low exposure. As usually defined, the IC50 is the concentration at which inhibition is half-maximal. Read a high IC50 as lower potency. For the molecule `COCCN[C@H]1CC[C@H](Nc2cc(-c3csc(NCC4(C#N)CCOCC4)n3)c(Cl)cn2)CC1`, the Activity in series [1] was found to be 89%; in [2] it was 77%; in series [3] it was 95%; in series [4] it was 85%; in series [5] it was 90%; in [6], 96%. Besides, the Activity in series [7] came out at 89%; in [8], 38%; in series [9] it was 84%; in series [12], 95%; in [13], 57%; in [15], 90%. The results for the Activity in series [16], in series [17] and in [18] were 93%, 100% and 100%, respectively. Further, in the series with HL-60, the result was inactive. This molecule also gave a mean residence time (MRT inf) in series [10] of 3.48 h. Besides, the Vd in [11] was 12.8 L/kg. In addition, the AUC(0-inf) in [14] came out at 662 ng·h/mL. The same molecule yielded a concentration for half-maximal inhibition (IC50) on CDK9/Cyclin K of 6 nM.
